Consider six molecules from ChEMBL document CHEMBL1130315 (J Med Chem, 1997).

The target in experiment [1] is Sigma 2 receptor. The experiment is described as follows: Binding affinity was evaluated using [3H]-DTG binding to sigma-2 receptor from rat liver. A digest of the protocol:
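Rat liver membranes (male Sprague-Dawley), 160 μg protein, with 5 nM [3H]DTG plus 1 μM dextrallorphan to mask σ1 sites; 50 mM Tris-HCl pH 8.0, 120 min at 25 °C. Nonspecific binding with 10 μM haloperidol; filtration on poly(ethylenimine)-soaked glass fiber filters, scintillation counting.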

Experiment [2] has as its target Sodium-dependent dopamine transporter (Rattus norvegicus, UniProt P23977). The experiment is described as follows: Binding affinity was evaluated using [3H]WIN-35428 binding to dopamine transporter (DAT) in rat caudate-putamen. It counts as tissue-based.
In experiment [3] the target is Sodium-dependent dopamine transporter (Rattus norvegicus) (UniProt P23977). Kind of experiment: Binding constant(Bmax) of [3H]WIN-35428 at saturation in rat caudate-putamen tissue pre-incubated in buffer (Dopamine transporter). It counts as tissue-based. In outline: (§1)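 Rat caudate-putamen homogenate in Krebs-HEPES buffer pH 7.4, preincubated 1 h on ice with buffer alone, 100 nM or 10 μM ligand, then washed by two centrifugations. Twelve-point saturation with 0.1–25 nM [3H]WIN 35,428, 1 h on ice; filtration. Bmax and KD fitted by nonlinear least squares across replicate experiments, with standard errors; protein by modified Lowry.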
Chain of Sodium-dependent dopamine transporter (Rattus norvegicus) (P23977 whole entry): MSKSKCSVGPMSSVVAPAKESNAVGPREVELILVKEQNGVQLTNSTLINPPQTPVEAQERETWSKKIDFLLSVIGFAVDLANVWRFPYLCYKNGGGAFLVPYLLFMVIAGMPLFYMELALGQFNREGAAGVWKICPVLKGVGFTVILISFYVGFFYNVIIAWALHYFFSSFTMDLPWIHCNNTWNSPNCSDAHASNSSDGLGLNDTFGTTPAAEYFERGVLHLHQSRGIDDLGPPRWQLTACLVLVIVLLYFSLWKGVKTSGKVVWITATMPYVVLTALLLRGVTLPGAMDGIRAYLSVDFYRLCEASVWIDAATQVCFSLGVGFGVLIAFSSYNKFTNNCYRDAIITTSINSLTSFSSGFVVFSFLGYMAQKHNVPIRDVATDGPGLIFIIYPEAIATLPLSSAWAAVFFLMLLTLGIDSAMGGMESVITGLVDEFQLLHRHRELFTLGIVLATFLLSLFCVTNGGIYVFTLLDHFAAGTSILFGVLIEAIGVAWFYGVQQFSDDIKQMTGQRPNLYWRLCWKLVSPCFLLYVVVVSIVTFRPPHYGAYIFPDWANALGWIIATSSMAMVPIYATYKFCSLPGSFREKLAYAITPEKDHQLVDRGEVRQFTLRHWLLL

Experiment [4] shares this target. Kind of experiment: Binding constant(Bmax) of [3H]WIN-35428 at saturation in rat caudate-putamen tissue pre-incubated in buffer at 10 uM (Dopamine transporter). It counts as tissue-based. In outline:
as §1

The target is the same in experiment [5]. Kind of experiment: Binding constant(Bmax) of [3H]WIN-35428 at saturation in rat caudate-putamen tissue preincubated in buffer at 100 nM (Dopamine transporter). Format: tissue-based. A digest of the protocol: as §1

Chain of Sodium-dependent dopamine transporter (P23977 whole entry): as above

`C[C@@H]1CN(CCCn2c3ccccc3c3ccccc32)C[C@H](C)N1` [RIMCAZOLE]: the figures for the 50% inhibitory concentration (IC50) in experiment [1] and in experiment [2] were 386 nM and 57.6 nM, respectively.

Take `CC1CN(CCCn2c3ccccc3c3cc(N=C=S)ccc32)CC(C)N1C` (stereo not drawn): the IC50 (as a rule, the concentration at which inhibition is half-maximal) in experiment [2] is 1330 nM.

For `CC1CN(CCCn2c3ccccc3c3ccccc32)CC(C)N1CCCCCCN=C=S` (stereo not drawn), the Bmax (fM (mg of protein)-1) in experiment [3] worked out at 537; in experiment [4] it was 6.65; in experiment [5], 167. In experiment [1], this molecule yielded an IC50 of 211 nM.

As to `CC1CN(CCCn2c3ccccc3c3ccccc32)CC(C)N1CCN=C=S` (stereo not drawn), the results for the IC50 in experiment [1] and in experiment [2] were 1440 nM and 1250 nM, respectively.

In the case of `CC1CN(CCCn2c3ccccc3c3ccccc32)CC(C)N1CCCN=C=S` (stereo not drawn), the IC50 in experiment [1] was 877 nM; in experiment [2], 523 nM.

`C[C@H]1CN(CCCn2c3ccccc3c3ccccc32)C[C@H](C)N1C`: the IC50 in experiment [1] is 294 nM; in experiment [2], 244 nM.
